PABP FP inh = blocks human PABP binding to poly(A) RNA; P11940; fluorescence polarization; inhibition, % at 35 µM; 290,000 compounds, 1% hits; AID 2014;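 further: calls also rest on retests at 20 µM and on dose response follow-up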
HCV NS3 hel inh = blocks Hepatitis C virus NS3 helicase unwinding. 290,000 compounds, 0.56% hits. AID 1800. inhibition, % at 10.9 µM. NS3 helicase DNA unwinding, Cy5 molecular beacon fluorescence;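 active means inhibition above the mean of all tested compounds plus 3 SD, set per campaign, cut at about 35% in these data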;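 further: 0% = DMSO wells and 100% = thioflavine S control wells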
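Test system: hepatitis C virus NS3 helicase domain fragment enzyme. Also added: annealed dual-labelled DNA beacon duplex, ATP-started. Timing: 60 min unwinding reaction at 25 °C after ATP addition. Technique: Cy5 fluorescence. Measure: % inhibition of unwinding.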
eIF4H FP inh = inhibitors of RNA binding by human eIF4H. Q15056. eIF4H fluorescence polarization binding assay. inhibition, % at 35 µM. 290,000 compounds, 0.94% hits. AID 2012;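 further: calls also rest on retests at 20 µM and on dose response follow-up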
PABP1 MLLE inh = blocks PAM2 peptide binding to the PABP1 MLLE domain. P11940. GST-MLLE / FITC-PAM2 fluorescence polarization. inhibition, % at 20 µM. 360,000 compounds, 0.36% hits. AID 588489; in the data active means inhibition above about 35%, passing the limit was not always enough;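 further: plate controls were DMSO wells with GST-MLLE for no effect and wells lacking GST-MLLE protein for full effect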
DNA FID counter-1 = fluorescent intercalator displacement, NS3 helicase counter-screen; 290,000 compounds, 0.17% hits; DNA fluorescent intercalator displacement, fluorescence; inhibition, % at 7.9 µM; in the data active means inhibition above about 37%;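 further: 0% = vehicle and 100% = reference compound; higher means more ethidium bromide displaced from hairpin DNA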
HCV core dimer = HCV core protein dimerization inhibition; TR-FRET GST/Flag-core106 dimerization, 1536-well; inhibition, % at 5 µM; 300,000 compounds, 0.33% hits; AID 1899;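 active means inhibition above the mean of all tested compounds plus 3 SD, set per screening campaign, cut at about 45% in these data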
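System: GST-tagged and Flag-tagged HCV core protein residues 1-106 / Input: core106 proteins, GST 13.5 nM and Flag 17 nM / Buffer or medium: KF-containing HEPES buffer, pH 7.45, DTT, CHAPS, BSA / Probe or stimulus: Eu-anti-GST and XL665-anti-Flag labelled anti-tag antibodies / Schedule: 4 h, 22.5 °C incubation / Technique: TR-FRET 671 and 617 nm emission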
NS3 helicase cf = confirmation of Hepatitis C virus NS3 helicase inhibitors. shares compounds with HCV NS3 hel inh. NS3 helicase DNA unwinding, Cy5 molecular beacon fluorescence. inhibition, % at 10.9 µM. 1,600 compounds, 31% hits;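 active means inhibition above the mean of all tested compounds plus 3 SD, cutoff set per campaign, cut at about 36% in these data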
DNA FID counter-2 = counter-screen for HCV NS3 helicase inhibitors: DNA intercalator displacement; shares compounds with HCV NS3 hel inh; DNA fluorescent intercalator displacement, fluorescence; inhibition, % at 7.9 µM; 1,600 compounds, 4% hits; AID 1945; in the data active means inhibition above about 37%;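 further: 0% = vehicle and 100% = reference compound; higher means more displacement of ethidium bromide from the DNA hairpin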
* hit, by the source's call. Rows were chosen to be rich in hits. Some 2% of all compounds tested hit in one or more screens of this group. Unless noted, how the calls were made is not given here.

COc1cccc(-c2c(C#N)c(N)nc3c2c(C)nn3-c2ccccc2)c1O was read as PABP FP inh -12, HCV NS3 hel inh -25, eIF4H FP inh 4, PABP1 MLLE inh -3, DNA FID counter-1 -23 and HCV core dimer 5.
`CCOc1ccc2nc(N3C(=O)C(O)=C(C(=O)c4ccco4)C3c3ccco3)sc2c1` (stereo unspecified) gave PABP1 MLLE inh 2.
For COc1cc(/C=C2/C(=O)NN(c3cccc(C)c3)C2=O)ccc1OC(=O)c1ccco1 the results were PABP FP inh 7, HCV NS3 hel inh 40*, eIF4H FP inh 0, PABP1 MLLE inh 13, DNA FID counter-1 -11, HCV core dimer 5, NS3 helicase cf 33 and DNA FID counter-2 3.
COc1ccc(S(=O)(=O)N2CCOCC2)cc1NC(=O)CN1C(=O)NC2(CCC(C)CC2)C1=O (stereo unspecified) was read as PABP1 MLLE inh -21.
For O=C1CC(Sc2ncccn2)C(=O)N1c1ccccc1C(F)(F)F (stereo unspecified) the results were PABP FP inh 9, HCV NS3 hel inh 0, eIF4H FP inh 0, PABP1 MLLE inh 25, DNA FID counter-1 -2 and HCV core dimer -1.
`CC(C(=O)O)N1C(=O)C2C3CC(C2C1=O)C1C(c2ccccc2)c2sc(=O)[nH]c2SC31` (stereo unspecified) gave PABP FP inh -19, HCV NS3 hel inh 75*, eIF4H FP inh 2, PABP1 MLLE inh 38, DNA FID counter-1 -34, HCV core dimer -13, NS3 helicase cf -15 and DNA FID counter-2 -7.
Screening COc1cc(C=C(c2nc3ccccc3s2)c2nc3ccccc3s2)cc(OC)c1O returned PABP FP inh active, HCV NS3 hel inh 39*, eIF4H FP inh 52*, PABP1 MLLE inh -31, DNA FID counter-1 -8, HCV core dimer 16, NS3 helicase cf -27 and DNA FID counter-2 -8.
`COc1cc(/C=C(\C#N)C(=O)Nc2ccc(C(=O)O)cc2)ccc1OC(=O)c1cccc(F)c1` gave PABP FP inh 1, HCV NS3 hel inh 47*, eIF4H FP inh 6, PABP1 MLLE inh -8, DNA FID counter-1 -15, HCV core dimer -3, NS3 helicase cf 63* and DNA FID counter-2 -24.
`CNC(=S)N(CCCn1ccnc1)Cc1c(F)cccc1Cl` gave PABP FP inh 13, HCV NS3 hel inh -14, eIF4H FP inh -9, PABP1 MLLE inh -129, DNA FID counter-1 5 and HCV core dimer 3.
Screening O=C(CSc1ccc(-c2ccco2)nn1)c1cccc([N+](=O)[O-])c1 returned PABP FP inh 10, HCV NS3 hel inh 38*, eIF4H FP inh 103, PABP1 MLLE inh 29, DNA FID counter-1 -11, HCV core dimer 65*, NS3 helicase cf -9 and DNA FID counter-2 16.
Screening CC(C)Nc1nc(Oc2ccc(=O)n(-c3ccccc3)n2)nc(N(C)C)n1 returned PABP FP inh -12, HCV NS3 hel inh 36*, eIF4H FP inh -6, PABP1 MLLE inh -40, DNA FID counter-1 -37, HCV core dimer 0, NS3 helicase cf -3 and DNA FID counter-2 -20.
For Cc1ccc(-c2nc3ncccn3c2Nc2ccccc2C)o1 the results were PABP FP inh inconclusive, HCV NS3 hel inh -11, eIF4H FP inh 13, PABP1 MLLE inh -3, DNA FID counter-1 -10 and HCV core dimer 3.
Cc1ccc(C)c(N2CCN(C(=S)Nc3ccc4nc(N5CCOCC5)cc(C)c4c3)CC2)c1 was read as PABP FP inh -5, HCV NS3 hel inh -17, eIF4H FP inh 0, PABP1 MLLE inh -9, DNA FID counter-1 4 and HCV core dimer 4.
`COc1ccccc1NC(=O)c1cc(-c2ccc(C)o2)nc2ccccc12` gave PABP FP inh -4, HCV NS3 hel inh -12, eIF4H FP inh -4, PABP1 MLLE inh -12, DNA FID counter-1 -24 and HCV core dimer 8.
For CCC(C)Sc1nnc(NS(=O)(=O)Cc2ccccc2)s1 (stereo unspecified) the results were PABP FP inh 4, HCV NS3 hel inh 13, eIF4H FP inh -8, PABP1 MLLE inh -16, DNA FID counter-1 -31 and HCV core dimer -7.
`CCOC(=O)Cc1cc(=O)n2[nH]cc(-c3ccc(Cl)cc3)c2n1` gave PABP FP inh 14, HCV NS3 hel inh 64*, eIF4H FP inh 16, PABP1 MLLE inh 8, DNA FID counter-1 -12, HCV core dimer 4, NS3 helicase cf 84* and DNA FID counter-2 13.
Screening Cc1cccc2cc(C#N)c(NCc3ccccc3)nc12 returned PABP FP inh 4, HCV NS3 hel inh -5, eIF4H FP inh -9, PABP1 MLLE inh -3, DNA FID counter-1 8 and HCV core dimer 7.
Screening CCC(=O)N1CCCC(C(=O)Nc2ccc3cn[nH]c3c2)CC1 (stereo unspecified) returned PABP1 MLLE inh 1.
Screening Cc1noc(C)c1C(=O)Nc1ccc(-c2nnc3n2CCCCC3)cc1 returned PABP1 MLLE inh -16.
`O=C(/C=C/c1ccco1)Nc1nc(-c2ccc(F)c(F)c2)cs1` gave PABP FP inh 6, HCV NS3 hel inh 54*, eIF4H FP inh -8, DNA FID counter-1 -4, HCV core dimer 7, NS3 helicase cf -6 and DNA FID counter-2 5.
Screening CC(C)=CCC12Oc3cc(O)ccc3C1(O)Oc1cc(O)c([C@H]3C=C(C)CC(c4ccc(O)cc4O)[C@H]3C(=O)c3ccc(O)cc3O)c(O)c1C2=O (stereo partly specified) returned HCV core dimer 8.
Cc1ccc(-n2c(C)cc(C(=O)NS(=O)(=O)c3ccc(C)cc3)c2C)cc1 was read as PABP FP inh 6, HCV NS3 hel inh 39*, eIF4H FP inh -12, PABP1 MLLE inh -9, DNA FID counter-1 -41, HCV core dimer 20, NS3 helicase cf 43* and DNA FID counter-2 -31.
COc1cc(C(=O)N(C)CCOc2ccc(C)cc2)ccc1OC1CCN(C(C)=O)CC1 was read as PABP FP inh 0, HCV NS3 hel inh 3, eIF4H FP inh 4, PABP1 MLLE inh -16, DNA FID counter-1 -38 and HCV core dimer 2.
Screening CC(C)CSC1=NSC2=NC(=O)/C(=C\c3ccccc3)C(=N)N12 returned PABP FP inh -5, HCV NS3 hel inh 43*, eIF4H FP inh -10, PABP1 MLLE inh 6, DNA FID counter-1 -7, HCV core dimer 7, NS3 helicase cf 69* and DNA FID counter-2 8.
Cc1ccc(-c2nc(CCNC(=O)c3ccco3)cs2)cc1 was read as PABP1 MLLE inh -1 and HCV core dimer 0.
O=C(COc1ccccc1[N+](=O)[O-])N/N=C/C=C/c1ccco1 was read as PABP FP inh 8, HCV NS3 hel inh 9, eIF4H FP inh 25, PABP1 MLLE inh 13, DNA FID counter-1 -2 and HCV core dimer 3.

High-throughput results deposited in PubChem BioAssay by several laboratories.
